In ChEMBL document CHEMBL4011636, “Utilization of an Active Site Mutant Receptor for the Identification of Potent and Selective Atypical 5-HT2C Receptor Agonists” (J Med Chem, 2017):
Values belong to the compound of their own block, whether it stands above or below them.

Assays:
[1] = system: Rattus norvegicus; assay: Antiobesity activity in ad libitum feeding Sprague-Dawley rat model assessed as reduction in food intake at 10 mg/kg, po administered at 60 mins prior to the onset of the dark cycle followed by incubation for first 8 hrs in light cycle and 12 hrs in dark cycle; type: functional; design: scale not given: the % may be the effect or the level left
Method in brief: (§1)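 Male Sprague Dawley rats (~225 g; n = 6), trained in operant chambers, dosed orally with compound or vehicle (14% PPG, 1% Tween, 85% water) 60 min before dark onset. Food intake was monitored in individual boxes for 20 h (12 h dark plus first 8 h light). Percent reduction was computed from drug-treated versus vehicle-treated total intake.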

[2] = Plasma concentration in Sprague-Dawley rat at 1 mg/kg, iv measured at 1 hr post dose by LC/MS-MS analysis; type: ADME, organism-based
[3] = Drug uptake in Sprague-Dawley rat brain at 30 mg/kg, po measured at 7 hrs post dose by LC/MS-MS analysis; type: ADME, organism-based; conditions: read-out: Drug uptake
Method in brief: (§2)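 Male rats given 30 mg/kg orally in 0.15% docusate sodium/2% PVP-K/97.85% water. Plasma and brain were sampled at a single time point after dosing. Brain was diluted 1:2 (vol/weight) with water before homogenization (dilution factor 3). Concentrations were measured by LC/MS−MS after acetonitrile protein precipitation. Values are the average of three animals; B/P is the brain to plasma ratio.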

[4] = Efflux ratio of permeability across basolateral to apical side in human Caco2 cells; type: ADME, cell-based; conditions: Caco-2
[5] = molecular target: 5-hydroxytryptamine receptor 2A (Homo sapiens, UniProt P28223); assay: Agonist activity at recombinant human 5-HT2A receptor expressed in HEK293E cells assessed as induction of intracellular Ca2+ levels after 90 secs by Fluo-4-dye based FLIPR assay; type: cell-based, HEK293
Method in brief: (§3)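 HEK293E cells stably expressing human receptor (VNV isoform for 5-HT2C; ~400−795 fmol/mg protein), grown in DMEM with 10% dialyzed FBS and G418. Cells plated at 20 000/well in serum-free DMEM overnight at 37 °C, then loaded 1 h at room temperature with 5 μM Fluo-4 in HBSS/25 mM HEPES. Eleven compound concentrations added on FLIPR, Ca2+ signal read for 90 s. EC50 from a four-parameter logistic fit, at least triplicate.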

[6] = molecular target: T1, 5-hydroxytryptamine receptor 2C (Homo sapiens, UniProt P28335); assay: Agonist activity at recombinant human 5-HT2C receptor expressed in HEK293E cells assessed as induction of intracellular Ca2+ levels after 90 secs by Fluo-4-dye based FLIPR assay; type: functional, cell-based, HEK293; method in brief: as §3
T1 sequence (P28335 whole entry): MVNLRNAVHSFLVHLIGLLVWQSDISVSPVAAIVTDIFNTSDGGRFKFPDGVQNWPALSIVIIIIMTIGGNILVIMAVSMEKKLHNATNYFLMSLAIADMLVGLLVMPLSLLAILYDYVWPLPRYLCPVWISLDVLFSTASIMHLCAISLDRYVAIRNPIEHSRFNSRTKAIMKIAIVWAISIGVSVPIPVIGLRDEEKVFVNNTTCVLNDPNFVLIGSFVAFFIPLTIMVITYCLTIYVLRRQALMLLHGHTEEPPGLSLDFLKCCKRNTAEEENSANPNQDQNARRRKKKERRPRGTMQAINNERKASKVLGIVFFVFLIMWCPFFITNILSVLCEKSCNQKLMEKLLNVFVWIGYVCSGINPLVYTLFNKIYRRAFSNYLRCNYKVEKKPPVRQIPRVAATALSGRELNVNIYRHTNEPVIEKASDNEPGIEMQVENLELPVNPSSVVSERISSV

[7] = Metabolic stability in rat liver microsomes assessed as parent compound remaining at […] after 10 mins; type: ADME, microsome; conditions: read-out: Stability
[8] = Substrate activity at rat P-gp; type: ADME
[9] = Plasma concentration in Sprague-Dawley rat at 30 mg/kg, po measured at 7 hrs post dose by LC/MS-MS analysis; type: ADME, organism-based; method in brief: as §2
[10] = Protein binding in human plasma; type: ADME, cell-free; conditions: read-out: PPB (converted)
[11] = molecular target: 5-hydroxytryptamine receptor 2B (Homo sapiens, UniProt P41595); assay: Agonist activity at recombinant human 5-HT2B receptor expressed in HEK293E cells assessed as induction of intracellular Ca2+ levels after 90 secs by Fluo-4-dye based FLIPR assay; type: cell-based, HEK293; method in brief: as §3
[12] = Permeability of compound at pH 5.5 by PAMPA; type: physicochemical; conditions: read-out: permeability
[13] = Permeability across apical to basolateral side in human Caco2 cells; type: ADME, cell-based; conditions: Caco-2, read-out: permeability
[14] = Permeability across basolateral to apical side in human Caco2 cells; type: ADME, cell-based; conditions: Caco-2, read-out: permeability
[15] = Protein binding in rat plasma; type: ADME, cell-free; conditions: read-out: PPB (converted)
[16] = Metabolic stability in human liver microsomes assessed as parent compound remaining at […] after 10 mins; type: ADME, microsome; conditions: read-out: Stability
[17] = Ratio of drug uptake in Sprague-Dawley rat brain to plasma at 30 mg/kg, po measured at 7 hrs post dose by LC/MS-MS analysis; type: ADME, organism-based; conditions: read-out: BPR; method in brief: as §2
[18] = Ratio of drug uptake in Sprague-Dawley rat brain to plasma at 1 mg/kg, iv measured at 1 hr post dose by LC/MS-MS analysis; type: ADME, organism-based; conditions: read-out: BPR
[19] = molecular target: T2, 5-hydroxytryptamine receptor 2C (Homo sapiens) (UniProt P28335); assay: Intrinsic activity at recombinant human 5-HT2C receptor expressed in HEK293E cells assessed as induction of intracellular Ca2+ levels after 90 secs by Fluo-4-dye based FLIPR assay relative to serotonin; type: functional, cell-based; conditions: HEK293
T2 sequence (whole entry): T1 sequence (P28335 whole entry)
Method in brief: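 FLIPR Fluo-4 Ca2+ assay in HEK293E cells stably expressing the human receptor (VNV isoform for 5-HT2C), eleven-point concentration series, 90 s read. Response normalized to 3 μM serotonin on the same plate (defined as IA = 1). Intrinsic activity taken from a four-parameter logistic fit.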

[20] = Permeability of compound at pH 7.4 by PAMPA; type: physicochemical; conditions: read-out: permeability
[21] = Drug uptake in Sprague-Dawley rat brain at 1 mg/kg, iv measured at 1 hr post dose by LC/MS-MS analysis
[22] = Half life in rat microsomes; type: ADME, Microsome
[23] = Half life in human microsomes; type: ADME, Microsome
[24] = Substrate activity at human P-gp; type: ADME
[25] = system: Rattus norvegicus; assay: Antiobesity activity in ad libitum feeding Sprague-Dawley rat model assessed as reduction in food pellet consumption at 10 mg/kg, po administered at 60 mins prior to the onset of the dark cycle followed by incubation for first 8 hrs in light cycle and 12 hrs in dark cycle; type: functional; design: scale not given: the % may be the effect or the level left; method in brief: as §1

Chain of 5-hydroxytryptamine receptor 2B (P41595 whole entry): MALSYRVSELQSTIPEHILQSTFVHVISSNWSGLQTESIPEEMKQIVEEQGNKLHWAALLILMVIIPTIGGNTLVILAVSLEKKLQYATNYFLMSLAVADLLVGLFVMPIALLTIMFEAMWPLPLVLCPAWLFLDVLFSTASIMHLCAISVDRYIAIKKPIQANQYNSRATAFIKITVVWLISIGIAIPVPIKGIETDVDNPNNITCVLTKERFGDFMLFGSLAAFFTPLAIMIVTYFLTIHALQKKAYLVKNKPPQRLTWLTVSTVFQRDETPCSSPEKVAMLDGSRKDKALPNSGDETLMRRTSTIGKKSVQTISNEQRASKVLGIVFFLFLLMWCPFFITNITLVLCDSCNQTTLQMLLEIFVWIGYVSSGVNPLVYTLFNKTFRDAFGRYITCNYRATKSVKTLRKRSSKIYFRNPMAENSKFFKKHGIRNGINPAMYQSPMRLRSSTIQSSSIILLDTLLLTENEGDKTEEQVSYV
Chain of 5-hydroxytryptamine receptor 2A (P28223 whole entry, canonical isoform): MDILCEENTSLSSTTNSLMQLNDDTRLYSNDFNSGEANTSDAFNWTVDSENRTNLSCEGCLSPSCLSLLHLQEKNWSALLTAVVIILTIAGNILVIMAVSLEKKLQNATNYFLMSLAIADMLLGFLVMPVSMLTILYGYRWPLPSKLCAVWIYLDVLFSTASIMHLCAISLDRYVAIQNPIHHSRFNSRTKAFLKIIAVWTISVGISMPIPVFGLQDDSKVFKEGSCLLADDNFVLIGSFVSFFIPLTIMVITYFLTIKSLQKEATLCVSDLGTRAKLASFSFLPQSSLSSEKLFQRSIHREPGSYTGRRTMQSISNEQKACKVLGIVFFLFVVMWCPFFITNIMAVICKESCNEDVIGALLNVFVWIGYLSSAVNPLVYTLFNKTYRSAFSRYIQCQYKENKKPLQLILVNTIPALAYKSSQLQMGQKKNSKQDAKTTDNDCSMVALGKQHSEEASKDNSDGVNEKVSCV

Structure (SMILES): Cc1cc2c(cc1C(F)(F)F)N(C(=O)Nc1ccc(Oc3cccnc3C)nc1)CC2 [SB-243213]
Activity [1]: 15%

concentration at 1 h [2]: 569 nM
concentration at 7 h [3]: 35 nM
efflux ratio [4]: 0.5
EC50 [5]: > 10 µM
EC50 [6]: 0.006 µM
remaining at 10 min [7]: 24%
Activity [8]: Active
concentration at 7 h [9]: 736 nM
fraction unbound [10]: 0.005
EC50 [11]: > 10 µM
Papp [12]: 60.7 ×10⁻⁶ cm/s
Papp A→B [13]: 32.9 ×10⁻⁶ cm/s
Papp B→A [14]: 17.5 ×10⁻⁶ cm/s
fraction unbound [15]: 0.004
remaining at 10 min [16]: 80%
Kp at 7 h [17]: 0.05
Kp at 1 h [18]: 0.15
Intrinsic activity [19]: 1 to 1.1
Papp [20]: 73.9 ×10⁻⁶ cm/s
concentration at 1 h [21]: 76 nM
half-life [22]: 6 min
half-life [23]: 21 min
Activity [24]: Not Active
Structure (SMILES): Cc1nc(-c2cccc3ccccc23)sc1C(=O)N1CCC(CO)CC1

Structure (SMILES): Cc1c(C(=O)NN2CCCCC2)nn(-c2ccc(Cl)cc2Cl)c1-c1ccc(Cl)cc1 [RIMONABANT]
Activity [25]: 27%
